Screening data (PubChem BioAssay)
Shown are actives, neighbours in structure and some others; about 2.9% of the full set was active somewhere.
SENP8 block-1 – SENP8 protease inhibitors, primary screen, biochemical, luminescence; Sentrin-specific protease 8 (Homo sapiens), Q96LD8; purified SENP8, Z-RLRGG-aminoluciferin cleavage; inhibition, % at 10 µM; hit rate 1.2% among 330,000; AID 2540, 2010; in the data active = inhibition above about 50%
Target sequence (Q96LD8 whole entry, looked up): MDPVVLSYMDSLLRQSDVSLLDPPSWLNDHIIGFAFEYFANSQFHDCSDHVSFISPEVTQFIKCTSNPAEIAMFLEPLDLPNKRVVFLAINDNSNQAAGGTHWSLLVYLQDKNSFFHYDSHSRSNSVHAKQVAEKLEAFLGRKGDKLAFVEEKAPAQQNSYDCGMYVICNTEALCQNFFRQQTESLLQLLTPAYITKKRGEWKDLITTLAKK
SENP1 FRET inh – human SENP1 catalytic domain inhibitors, primary screen, biochemical, FRET, uHTS; AID 624204, 2012; inhibition, % at 10 µM; recombinant SENP1 catalytic domain, CyPet-SUMO1-YPet FRET cleavage; hit rate 0.21% among 360,000; Sentrin-specific protease 1 (Homo sapiens), Q9P0U3;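 active = inhibition at least 30% at 10 µM, raw YFP signal under a set limit, fluorescence ratio 0.5 to 1.5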;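 note: 0% = enzyme with DMSO and 100% = no enzyme wells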
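Test system: hSENP1 catalytic domain, recombinant; Amount: 20 pM final SENP1 enzyme; Medium: Tris pH 8 buffer plus EDTA, NaCl, BME, BSA, NP40, catalase; Schedule: 50 min enzyme reaction, room temperature, light-protected; Technique: FRET fluorescence in CFP and YFP emission channels; Controls: no-enzyme wells low, DMSO-plus-enzyme wells high control.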
SENP8 block-2 – human SENP8 protease inhibitors, primary screen, biochemical, fluorescence, Nedd8 protein substrate, uHTS. Sentrin-specific protease 8 (Homo sapiens), Q96LD8. recombinant SENP8. inhibition, % at 20 µM. hit rate 0.64% among 360,000; in the data active = inhibition mostly above about 40%, no sharp cut-off; inactive = mostly below about 27%
HSP90 refold inh – HSP90 inhibitors, primary screen, cell lysate, luminescence; Heat shock protein HSP 90 (rabbit reticulocyte lysate; luciferase refolding); hit rate 0.91% among 290,000; Rabbit reticulocyte lysate, luciferase refolding luminescence, 3 h; inhibition, % at 5.6 µM;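 active = inhibition above the screen-wide mean plus 3 SD, computed separately per campaign, cut at about 16% in these data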;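 note: 0% = DMSO wells and 100% = 60 µM geldanamycin wells; inhibitors lower the luminescence because luciferase stays unfolded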
SENP6 inh – SENP6 protease inhibitors, primary screen, biochemical, luminescence, uHTS; Recombinant SENP6 catalytic domain, aminoluciferin luminescence; inhibition, % at 10 µM; hit rate 1.8% among 330,000; AID 2599, 2010;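 active = inhibition above about 50% at the single tested dose, limit read from the data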;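 note: plate controls were DMSO wells with enzyme for no effect and DMSO wells lacking enzyme for full effect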
SENP7 block – SENP7 protease inhibitors, primary screen, biochemical, luminescence, uHTS. Sentrin-specific protease 7 (Homo sapiens), Q9BQF6. recombinant SENP7, Z-RLRGG-aminoluciferin luminescence, 40 min. inhibition, % at 5 µM. hit rate 1.5% among 330,000. AID 434973, 2010;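 active = inhibition above about 50% at the single test dose, limit read from the data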;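 note: plate controls were DMSO with enzyme for no effect and no enzyme buffer wells for full effect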
Target sequence (Q9BQF6 706-1050 limits assumed): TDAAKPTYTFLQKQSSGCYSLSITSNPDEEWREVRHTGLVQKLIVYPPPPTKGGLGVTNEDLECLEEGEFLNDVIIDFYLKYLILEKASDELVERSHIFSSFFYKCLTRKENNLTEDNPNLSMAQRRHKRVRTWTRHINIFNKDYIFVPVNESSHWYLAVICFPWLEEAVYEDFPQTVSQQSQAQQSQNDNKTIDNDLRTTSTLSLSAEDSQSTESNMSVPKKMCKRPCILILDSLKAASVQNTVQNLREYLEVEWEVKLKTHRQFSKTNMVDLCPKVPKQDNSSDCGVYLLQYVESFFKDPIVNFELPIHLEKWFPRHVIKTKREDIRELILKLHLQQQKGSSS
HSP90 confirm – HSP90 inhibitors, confirmation, cell lysate, luminescence; shares compounds with HSP90 refold inh; rabbit reticulocyte lysate, luciferase refolding luminescence, 3 h; inhibition, % at 5.9 µM; hit rate 64% among 2,300; AID 1846, 2009; in the data active = inhibition above about 18%;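 note: 0% = vehicle wells and 100% = reference inhibitor wells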
FLuc counter – firefly luciferase inhibitors, HSP90 counter-screen, confirmation, artefact control for HSP90 inhibitor project, biochemical, luminescence, triplicate; shares compounds with HSP90 refold inh; purified native firefly luciferase; inhibition, % at 5.9 µM; hit rate 48% among 2,300; AID 1847, 2009;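 active = inhibition above the mean inhibition of all tested sample wells plus 3 SD, cut at about 10% in these data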;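 note: 0% = DMSO with luciferase and 100% = wells lacking luciferase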
* marks the source's active call; other numbers are inactive results; / = not tested or not shown.

SMILES	SENP8 block-1	SENP1 FRET inh	SENP8 block-2	HSP90 refold inh	SENP6 inh	SENP7 block	HSP90 confirm	FLuc counter
N#Cc1ccc(OCc2ccc(C(=O)O)o2)cc1	12.4	1.2	6.2	2.1	23.7	16.6	/	/
Cc1cc(C)cc(Nc2ncc3c(n2)CCCC3=O)c1	-14.2	0.6	-26.7	17.4*	-5.1	3.4	42.7*	23.3*
CN(C)CCCN(C(=O)CCSc1ccccc1)c1nc2cc3c(cc2s1)OCO3	-4.8	-0.8	25.3	56.9*	21.0	13.3	-3.2	-12.7
COc1ccc(/C=N/Nc2ncnc(Cl)c2N)cc1OC	-8.2	-0.9	-235.4	4.8	-31.1	-2.9	/	/
Cc1c(/C(O)=C2\C(=O)C(=O)N(CCN(C)C)C2c2cccs2)cnn1-c1ccccc1 (centres undefined)	9.7	1.9	-15.8	39.9*	-1.6	-3.7	10.0	-3.1
CCCCCCN1CCN(C2CN(Cc3ccc([N+](=O)[O-])cc3)S(=O)(=O)C2)CC1 (centres undefined)	/	0.8	7.4	/	/	/	/	/
CC(=O)CSc1nnc(-c2ccc3c(c2)OCO3)o1	0.8	-1.9	8.9	17.9*	-5.0	11.0	37.1*	5.2
CC(C)CNC(=O)c1cc(-c2ccc3c(c2)OCO3)on1	12.4	1.1	-37.1	31.1*	41.7	32.4	37.8*	24.2*
N[C@@H](Cc1ccccc1)C(=O)N1CCC(C(=O)N[C@@H](Cc2c[nH]c3ccccc23)C(=O)O)CC1	-9.3	-1.8	4.8	-3.7	-5.9	-13.2	/	/
O=C(O)CCC(=O)/C=C/c1ccccc1	-11.0	0.1	7.9	-0.5	10.0	-8.4	/	/
O=C(COc1ccc(Br)cc1Cl)NC(=S)Nc1ccccn1	6.0	3.2	8.3	32.2*	-7.5	-3.4	38.1*	32.5*
c1ccc(Nc2ccccn2)nc1	-7.2	0.7	15.4	24.6*	-5.2	-3.2	0.8	-2.0
COc1ccc(NS(=O)(=O)c2cccc(C(=O)NNC(=O)c3ccc(O)c(Cl)c3)c2)cc1	-15.1	0.2	10.5	/	-1.9	-8.7	/	/
CCCCN=C1NN=C(c2ccc3c(c2)OCCO3)CS1	17.5	3.1	-10.3	51.6*	15.2	-2.5	42.3*	35.0*
COc1ccc2cc(C(=O)N/N=C/c3sc4ccccc4c3O)ccc2c1	2.8	-28.6	-135.4	17.5*	13.9	4.5	0.0	-9.8
CC(C)C[C@H]1CN(CCCC[C@H]2CNC(=O)C(=O)N2CCc2ccccc2)C(=O)C(=O)N1Cc1ccccc1	/	0.6	10.1	/	/	/	/	/
C[C@@H]1CN([C@H](C)CO)C(=O)CCCn2nncc2CO[C@H]1CN(C)CC1CC1	/	2.2	16.4	/	/	/	/	/
CCCCCC(=O)N1C[C@@H](O)[C@H](n2cc(C3CC3)nn2)C[C@@H]1c1ccc(C)cc1	/	0.9	9.5	/	/	/	/	/
COc1cccc(/C=N/NC(=O)C(=O)N/N=C/c2cccc(OC)c2O)c1O	/	2.7	2.6	3.4	/	/	/	/
CCN(Cc1ccncc1)C(=O)c1ccccc1NS(=O)(=O)c1ccc(Br)cc1	-8.9	0.2	6.5	21.5*	-14.2	-7.9	-5.6	-10.7
CCOc1ccc2nc(COC(=O)c3cccs3)c(C(C)=O)[n+]([O-])c2c1	4.6	-2.4	-41.3	28.7*	-19.6	1.8	-4.6	-11.4
CCC(=O)Nc1cccc(C(=O)OCC(=O)c2ccccc2Cl)c1	-13.3	0.8	4.9	-0.8	13.0	-2.4	/	/
O=C(/C=C/c1cnc2ccccc2n1)NC12CC3CC(CC(C3)C1)C2	-5.2	-0.4	8.3	28.0*	-13.1	-4.3	43.6*	32.0*
COc1cc(OC)cc(C(=O)O/N=C(\N)c2ccncc2)c1	-11.4	5.8	4.8	-0.3	-3.6	-11.2	/	/
COc1ccc2c(c1)c(/C=N/Nc1ccc(C(=O)O)cc1)c(C)n2C	-5.3	-1.0	-387.1	30.4*	-6.9	7.8	41.1*	34.6*
SMILES	SENP8 block-1	SENP1 FRET inh	SENP8 block-2	HSP90 refold inh	SENP6 inh	SENP7 block	HSP90 confirm	FLuc counter
O=S(=O)(NCc1ccc(F)cc1)c1ccccc1Br	0.8	1.6	1.8	/	2.7	1.6	/	/
CC(C)N(Cc1ccccc1)S(=O)(=O)c1cccs1	11.5	3.1	26.2	2.5	-1.4	-3.0	/	/
Oc1ccc2ccccc2c1/C=N/Nc1ccccc1	-11.2	-26.8	-55.8	-2.6	-17.3	-3.1	/	/
N#Cc1cc[n+](CC(=O)c2ccc(NC(=O)c3ccccc3)cc2)cc1	-4.0	-41.4	-75.5	21.5*	23.3	11.2	-1.4	-8.9
COc1ccc(CC2(CO)COc3ccccc3C2=O)cc1 (centres undefined)	12.7	-0.3	20.8	/	3.7	7.8	/	/
COC(=O)C1=C(C)N(Cc2ccco2)C(=O)N[C@@H]1c1ccco1	-0.4	0.2	7.7	/	-11.0	-2.2	/	/
CCc1nnc(NC(=O)CSc2nc3c(cc2C#N)CCCC3)s1	1.5	-19.0	-389.8	25.2*	-5.8	-2.4	2.3	-4.2
O=C(Nc1ccccc1O)c1cc2cc(Br)ccc2oc1=O	-5.0	6.7	2.8	17.5*	-20.8	21.2	-4.1	-16.4
Cc1ccc(S(=O)(=O)N2CCCCC2)cc1NC(=O)CNC(C)c1ccc(Cl)c(Cl)c1 (centres undefined)	1.3	1.1	6.6	/	17.5	2.6	/	/
CC1CCN(C(=O)N2c3ccccc3Sc3ccccc32)CC1	3.5	1.7	8.9	19.1*	-3.8	4.4	8.3	2.4
CCC(=O)NC1=C(Cl)C(=O)C(NC(=O)CC)=C(Cl)C1=O	-12.5	0.9	50.4*	29.9*	22.9	-5.4	12.1	74.6*
COc1ccc(S(=O)(=O)N(C)C[C@H]2Oc3ccc(NC(=O)Cc4ccccc4)cc3C(=O)N([C@H](C)CO)C[C@@H]2C)cc1	3.6	0.5	13.2	/	-6.7	5.9	/	/
CN1CCC(=NNC(=O)C(=O)NC2CCCCC2)CC1	-1.8	-0.8	7.2	5.5	-15.9	5.0	/	/
